In ChEMBL document CHEMBL4196006, “Aryl thiosemicarbazones for the treatment of trypanosomatidic infections” (Eur J Med Chem, 2018):
The source made the active and inactive calls. The calls are words filed in the database; no cut-off is given here.

Legend:
Trypanosoma cruzi = assay: Antitrypanosomal activity against Trypanosoma cruzi amastigote form infected in human U2OS cells assessed as parasite growth inhibition at 50 uM after 72 hrs relative to control; type: functional; conditions: for inhibition of growth at 50 µM: read-out: GI
Summary of the method: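 U2OS monolayers grown for 24 h, then infected with tissue-derived trypomastigotes of T. cruzi Y strain. Compounds were added 24 h after infection at 50 μM (single-point) or in dose-response, with 72 h exposure. Plates were fixed, stained and analysed by high-content imaging; activity was normalized to infected and non-infected controls. Means of at least two experiments; benznidazole as reference.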

CYP1A2 = target: T1, CYP1A2 (Homo sapiens, UniProt P05177); assay: Inhibition of human microsomal CYP1A2 expressed in baculovirus infected BTI-TN-5B1-4 cells at 10 uM incubated for 30 mins by luciferase assay relative to control; type: ADME
T1 sequence (P05177 whole entry): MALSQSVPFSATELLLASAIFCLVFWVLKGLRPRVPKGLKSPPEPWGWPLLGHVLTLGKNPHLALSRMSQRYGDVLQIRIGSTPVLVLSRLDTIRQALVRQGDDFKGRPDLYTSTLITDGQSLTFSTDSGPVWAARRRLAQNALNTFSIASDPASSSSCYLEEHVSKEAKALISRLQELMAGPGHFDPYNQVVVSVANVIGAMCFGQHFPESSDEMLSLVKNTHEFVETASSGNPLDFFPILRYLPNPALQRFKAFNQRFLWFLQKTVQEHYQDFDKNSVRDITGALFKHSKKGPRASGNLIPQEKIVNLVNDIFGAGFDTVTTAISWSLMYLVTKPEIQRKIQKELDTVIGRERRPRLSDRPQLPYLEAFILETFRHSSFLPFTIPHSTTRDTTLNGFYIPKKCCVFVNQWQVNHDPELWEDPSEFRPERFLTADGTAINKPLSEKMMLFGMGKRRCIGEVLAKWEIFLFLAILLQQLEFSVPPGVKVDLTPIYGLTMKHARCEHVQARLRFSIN
Summary of the method: (§1)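 CYP1A2, 2C9, 2C19, 2D6 and 3A4 in microsomes from baculovirus-infected insect cells, each with a P450-Glo luminogenic substrate. Inhibition read as loss of light; single-point at 10 μM, triplicate.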

CYP3A4 = CYP3A4 (Homo sapiens, UniProt P08684); assay: Inhibition of human microsomal CYP3A4 expressed in baculovirus infected BTI-TN-5B1-4 cells at 10 uM incubated for 30 mins by luciferase assay relative to control; type: ADME; summary of the method: as §1
CYP3A4, sequence (P08684 whole entry): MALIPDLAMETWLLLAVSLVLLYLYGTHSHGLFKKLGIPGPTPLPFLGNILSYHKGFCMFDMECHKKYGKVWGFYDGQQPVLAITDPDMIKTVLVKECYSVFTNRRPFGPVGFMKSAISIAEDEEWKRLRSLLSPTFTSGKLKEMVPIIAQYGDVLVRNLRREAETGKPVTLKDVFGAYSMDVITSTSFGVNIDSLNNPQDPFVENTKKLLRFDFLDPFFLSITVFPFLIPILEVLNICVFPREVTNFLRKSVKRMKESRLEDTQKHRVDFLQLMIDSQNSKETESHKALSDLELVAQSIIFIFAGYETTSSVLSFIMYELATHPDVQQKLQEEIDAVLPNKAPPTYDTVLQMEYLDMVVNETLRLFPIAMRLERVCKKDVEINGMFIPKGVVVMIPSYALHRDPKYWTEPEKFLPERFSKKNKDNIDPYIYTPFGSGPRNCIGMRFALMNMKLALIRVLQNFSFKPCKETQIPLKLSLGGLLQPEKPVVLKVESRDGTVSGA

hERG (KCNH2) = hERG (KCNH2) (Homo sapiens, UniProt Q12809); assay: Inhibition of human ERG at 10 uM incubated for 2 hrs by fluorescence polarisation assay relative to control
hERG (KCNH2), sequence (Q12809 whole entry): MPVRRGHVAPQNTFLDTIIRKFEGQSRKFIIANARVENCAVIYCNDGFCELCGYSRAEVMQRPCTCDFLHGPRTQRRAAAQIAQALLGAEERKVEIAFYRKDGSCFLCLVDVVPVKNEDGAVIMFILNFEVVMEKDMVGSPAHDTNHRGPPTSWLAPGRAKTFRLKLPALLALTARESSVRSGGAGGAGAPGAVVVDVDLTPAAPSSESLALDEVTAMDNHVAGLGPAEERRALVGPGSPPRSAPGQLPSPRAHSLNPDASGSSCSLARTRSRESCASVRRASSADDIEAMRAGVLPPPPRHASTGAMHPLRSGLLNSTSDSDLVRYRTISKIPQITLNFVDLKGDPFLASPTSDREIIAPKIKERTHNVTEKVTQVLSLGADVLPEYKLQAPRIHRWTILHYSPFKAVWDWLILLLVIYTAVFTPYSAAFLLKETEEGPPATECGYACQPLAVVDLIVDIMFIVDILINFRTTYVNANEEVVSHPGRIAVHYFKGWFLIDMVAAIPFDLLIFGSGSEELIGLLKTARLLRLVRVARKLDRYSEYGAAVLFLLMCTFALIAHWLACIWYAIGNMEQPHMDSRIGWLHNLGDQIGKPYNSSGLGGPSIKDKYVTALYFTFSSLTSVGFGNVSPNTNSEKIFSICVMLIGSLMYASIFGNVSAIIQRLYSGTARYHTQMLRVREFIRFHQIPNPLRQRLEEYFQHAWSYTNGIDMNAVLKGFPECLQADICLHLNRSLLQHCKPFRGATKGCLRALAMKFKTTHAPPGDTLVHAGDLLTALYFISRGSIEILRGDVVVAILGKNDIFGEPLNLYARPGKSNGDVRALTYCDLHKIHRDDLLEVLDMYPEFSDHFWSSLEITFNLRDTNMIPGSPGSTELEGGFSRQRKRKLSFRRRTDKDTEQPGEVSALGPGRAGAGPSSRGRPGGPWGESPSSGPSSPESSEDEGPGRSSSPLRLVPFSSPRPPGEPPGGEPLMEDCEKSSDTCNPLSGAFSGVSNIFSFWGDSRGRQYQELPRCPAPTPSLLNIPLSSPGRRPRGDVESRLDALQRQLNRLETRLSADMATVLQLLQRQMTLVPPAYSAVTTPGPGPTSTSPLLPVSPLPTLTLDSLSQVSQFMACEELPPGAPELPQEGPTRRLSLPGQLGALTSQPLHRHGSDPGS

CYP2D6 = CYP2D6 (Homo sapiens, UniProt P10635); assay: Inhibition of human microsomal CYP2D6 expressed in baculovirus infected BTI-TN-5B1-4 cells at 10 uM incubated for 30 mins by luciferase assay relative to control; type: ADME; summary of the method: as §1
CYP2D6, sequence (P10635 whole entry): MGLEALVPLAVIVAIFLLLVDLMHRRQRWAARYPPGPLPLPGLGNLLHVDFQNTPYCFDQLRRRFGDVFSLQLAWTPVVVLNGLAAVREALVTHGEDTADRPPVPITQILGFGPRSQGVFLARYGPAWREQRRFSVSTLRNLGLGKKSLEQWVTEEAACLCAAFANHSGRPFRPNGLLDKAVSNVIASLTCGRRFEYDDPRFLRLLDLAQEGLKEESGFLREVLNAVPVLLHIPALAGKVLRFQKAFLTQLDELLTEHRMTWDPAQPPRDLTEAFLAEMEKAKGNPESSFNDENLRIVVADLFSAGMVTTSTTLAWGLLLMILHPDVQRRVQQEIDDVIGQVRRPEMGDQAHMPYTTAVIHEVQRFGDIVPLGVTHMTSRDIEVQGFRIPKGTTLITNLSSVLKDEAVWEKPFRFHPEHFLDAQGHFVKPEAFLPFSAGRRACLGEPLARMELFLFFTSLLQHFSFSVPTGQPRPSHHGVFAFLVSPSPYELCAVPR

[1] = target: T2, Pteridine reductase, putative (Trypanosoma brucei) (UniProt Q581W1); assay: Inhibition of Trypanosoma brucei PTR1 at 50 uM using H2B as substrate in presence of NADPH by photometric analysis relative to control
T2 sequence (whole entry): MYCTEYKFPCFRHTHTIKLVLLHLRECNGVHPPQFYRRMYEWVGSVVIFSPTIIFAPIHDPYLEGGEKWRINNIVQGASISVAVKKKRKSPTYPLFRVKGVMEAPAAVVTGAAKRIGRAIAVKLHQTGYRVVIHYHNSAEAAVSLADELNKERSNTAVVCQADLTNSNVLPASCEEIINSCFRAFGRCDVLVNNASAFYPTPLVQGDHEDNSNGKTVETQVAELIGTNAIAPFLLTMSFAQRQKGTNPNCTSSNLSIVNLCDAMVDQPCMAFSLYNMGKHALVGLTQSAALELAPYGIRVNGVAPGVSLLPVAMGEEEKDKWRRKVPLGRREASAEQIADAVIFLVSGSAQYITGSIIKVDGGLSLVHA

[2] = target: T3, Pteridine reductase 1 (Leishmania major) (UniProt Q01782); assay: Inhibition of Leishmania major PTR1 at 50 uM using H2B as substrate in presence of NADPH by photometric analysis relative to control
T3 sequence (whole entry): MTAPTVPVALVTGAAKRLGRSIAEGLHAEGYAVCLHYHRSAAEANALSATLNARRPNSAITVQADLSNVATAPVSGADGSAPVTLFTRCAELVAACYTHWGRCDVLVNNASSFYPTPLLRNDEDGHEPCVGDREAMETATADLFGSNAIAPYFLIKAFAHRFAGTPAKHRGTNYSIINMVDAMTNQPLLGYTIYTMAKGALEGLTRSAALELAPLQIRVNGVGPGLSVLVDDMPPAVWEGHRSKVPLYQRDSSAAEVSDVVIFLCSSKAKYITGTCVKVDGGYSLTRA

CYP2C19 = CYP2C19 (Homo sapiens, UniProt P33261); assay: Inhibition of human microsomal CYP2C19 expressed in baculovirus infected BTI-TN-5B1-4 cells at 10 uM incubated for 30 mins by luciferase assay relative to control; type: ADME; summary of the method: as §1
CYP2C19, sequence (P33261 whole entry): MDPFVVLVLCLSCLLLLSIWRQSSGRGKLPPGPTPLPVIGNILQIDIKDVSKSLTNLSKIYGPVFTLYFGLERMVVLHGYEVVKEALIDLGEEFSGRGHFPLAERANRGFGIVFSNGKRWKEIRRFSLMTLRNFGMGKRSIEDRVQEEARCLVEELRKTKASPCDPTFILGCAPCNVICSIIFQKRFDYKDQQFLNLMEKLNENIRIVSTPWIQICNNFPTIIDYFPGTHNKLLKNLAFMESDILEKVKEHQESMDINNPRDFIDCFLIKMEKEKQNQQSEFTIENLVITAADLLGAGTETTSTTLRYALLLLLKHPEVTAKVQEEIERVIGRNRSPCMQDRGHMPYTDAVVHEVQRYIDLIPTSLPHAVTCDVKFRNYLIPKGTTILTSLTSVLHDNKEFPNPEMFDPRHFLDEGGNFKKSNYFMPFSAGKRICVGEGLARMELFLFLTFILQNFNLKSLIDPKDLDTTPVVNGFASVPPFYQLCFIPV

CYP2C9 = CYP2C9 (Homo sapiens, UniProt P11712); assay: Inhibition of human microsomal CYP2C9 expressed in baculovirus infected BTI-TN-5B1-4 cells at 10 uM incubated for 30 mins by luciferase assay relative to control; type: ADME; summary of the method: as §1
CYP2C9, sequence (P11712 whole entry): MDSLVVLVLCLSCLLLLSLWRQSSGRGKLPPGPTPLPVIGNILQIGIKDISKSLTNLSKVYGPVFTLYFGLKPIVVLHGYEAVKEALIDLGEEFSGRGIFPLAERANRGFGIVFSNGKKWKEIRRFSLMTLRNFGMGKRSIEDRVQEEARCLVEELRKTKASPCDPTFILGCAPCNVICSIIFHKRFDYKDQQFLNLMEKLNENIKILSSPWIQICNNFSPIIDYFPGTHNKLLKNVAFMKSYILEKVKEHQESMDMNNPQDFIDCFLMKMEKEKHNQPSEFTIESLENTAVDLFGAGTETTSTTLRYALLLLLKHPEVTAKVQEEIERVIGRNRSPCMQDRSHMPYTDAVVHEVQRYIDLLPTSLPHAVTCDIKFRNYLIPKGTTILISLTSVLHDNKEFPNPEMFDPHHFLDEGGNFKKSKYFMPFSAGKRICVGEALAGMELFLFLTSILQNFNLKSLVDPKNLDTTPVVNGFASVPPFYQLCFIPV

Aurora kinase B = Aurora kinase B (Homo sapiens, UniProt Q96GD4); assay: Inhibition of recombinant full-length human aurora B kinase expressed in baculovirus system at 10 uM using MBP as substrate incubated for 45 mins by ADP-glo kinase assay; conditions: probe MBP
Aurora kinase B, sequence (Q96GD4 whole entry): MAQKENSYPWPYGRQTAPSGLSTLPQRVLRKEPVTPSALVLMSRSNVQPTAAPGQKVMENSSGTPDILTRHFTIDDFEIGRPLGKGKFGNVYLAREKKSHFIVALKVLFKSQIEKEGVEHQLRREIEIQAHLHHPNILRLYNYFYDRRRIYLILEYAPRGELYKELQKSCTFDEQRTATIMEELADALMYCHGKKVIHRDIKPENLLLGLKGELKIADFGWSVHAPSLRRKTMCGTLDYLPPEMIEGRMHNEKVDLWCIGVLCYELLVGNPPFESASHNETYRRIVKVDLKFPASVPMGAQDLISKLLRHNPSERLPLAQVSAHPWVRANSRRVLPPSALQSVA
Summary of the method: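 Aurora B activity measured as ADP formation via coupled luciferase ADP-Glo luminescence; single-point at 10 μM, triplicate.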

Nc1nnc(/C=C/c2ccccc2)s1
inhibition of growth at 50 µM (Trypanosoma cruzi): 82%

COc1ccc(/C=N/NC(N)=S)cc1OC
inhibition at 0.5 h, 10 µM (CYP1A2): -9.14% | inhibition at 0.5 h, 10 µM (CYP3A4): -24.4% | inhibition at 2 h, 10 µM (hERG (KCNH2)): 4.1% | inhibition at 0.5 h, 10 µM (CYP2D6): -20.5% | inhibition [1]: 20.1% | inhibition [2]: 20.7% | inhibition at 0.5 h, 10 µM (CYP2C19): -30.2% | inhibition at 0.5 h, 10 µM (CYP2C9): -19.2% | inhibition at 0.75 h, 10 µM (Aurora kinase B): -7.72%

COc1ccc(-c2nnc(N)s2)cc1OC
inhibition of growth at 50 µM (Trypanosoma cruzi): 30.2%

COc1cc(/C=N/NC(N)=S)ccc1O
inhibition at 0.5 h, 10 µM (CYP1A2): 7.06% | inhibition at 0.5 h, 10 µM (CYP3A4): -9.76% | inhibition at 2 h, 10 µM (hERG (KCNH2)): 6.07% | inhibition at 0.5 h, 10 µM (CYP2D6): 22.2% | inhibition [1]: 9.78% | inhibition [2]: 9.85% | inhibition at 0.5 h, 10 µM (CYP2C19): -20.3% | inhibition at 0.5 h, 10 µM (CYP2C9): -7.31% | inhibition at 0.75 h, 10 µM (Aurora kinase B): -0.27%

NC(=S)N/N=C/c1ccc(O)cc1
inhibition at 0.5 h, 10 µM (CYP1A2): -5.15% | inhibition at 0.5 h, 10 µM (CYP3A4): -24.4% | inhibition at 2 h, 10 µM (hERG (KCNH2)): 7.48% | inhibition at 0.5 h, 10 µM (CYP2D6): -3.36% | inhibition [1]: 19.6% | inhibition [2]: 18.2% | inhibition at 0.5 h, 10 µM (CYP2C19): -42.9% | inhibition at 0.5 h, 10 µM (CYP2C9): -21.1% | inhibition at 0.75 h, 10 µM (Aurora kinase B): -5.27%

Nc1nnc(-c2ccc(Cl)c(Cl)c2)s1
inhibition of growth at 50 µM (Trypanosoma cruzi): 23.4%

NC(=S)N/N=C/c1ccc(O)c(O)c1
inhibition at 0.5 h, 10 µM (CYP1A2): -6.6% | inhibition at 0.5 h, 10 µM (CYP3A4): -7.74% | inhibition at 2 h, 10 µM (hERG (KCNH2)): 4.17% | inhibition at 0.5 h, 10 µM (CYP2D6): -9.48% | inhibition [1]: 30.7% | inhibition [2]: 56.5% | inhibition at 0.5 h, 10 µM (CYP2C19): -49.1% | inhibition at 0.5 h, 10 µM (CYP2C9): -7.51% | inhibition at 0.75 h, 10 µM (Aurora kinase B): -12.2%

Nc1nnc(-c2cccc(-c3ccccc3)c2)s1
growth inhibition (GI) (Trypanosoma cruzi): inactive

COc1cccc(OC)c1-c1nnc(N)s1
inhibition of growth at 50 µM (Trypanosoma cruzi): 27.1%

Nc1nnc(-c2ccc(OCc3ccc(Cl)c(Cl)c3)cc2)s1
inhibition of growth at 50 µM (Trypanosoma cruzi): 14.5%

COc1ccc(-c2cccc(-c3nnc(N)s3)c2)cc1OC
inhibition of growth at 50 µM (Trypanosoma cruzi): 14.6%
